In ChEMBL document CHEMBL1124735, “Dehydrogenase binding by tiazofurin anabolites” (J Med Chem, 1990):

Assays:
[1] = target: T1, Alcohol dehydrogenase (Equus caballus, UniProt P00327+P00328); experiment: In vitro inhibitory activity against horse liver Alcohol dehydrogenase
[2] = target: Glutamate dehydrogenase 1, mitochondrial (Bos taurus, UniProt P00366); experiment: In vitro inhibitory activity against bovine liver glutamate dehydrogenase (GDH)
[3] = target: T1, Alcohol dehydrogenase; experiment: In vitro inhibitory activity against horse liver Alcohol dehydrogenase (ADH)
[4] = target: L-lactate dehydrogenase B chain (Sus scrofa, UniProt P00336); experiment: In vitro inhibitory activity against pig heart lactate dehydrogenase (LDH)
How it was run: (§1)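 Pig heart enzymes (cytoplasmic MDH or LDH, from ammonium sulfate suspension) assayed in 0.05 M Tris HCl pH 9.0, with NAD as substrate; rates from NADH appearance by A340 (ε 6.22 mM⁻¹cm⁻¹) or fluorescence calibrated against NADH standards. Run at least in duplicate; kinetic constants from Lineweaver-Burk plots by linear regression.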

[5] = target: T2, Malate dehydrogenase, cytoplasmic (Sus scrofa, UniProt P11708); experiment: In vitro inhibitory activity against pig heart cytoplasmic malate dehydrogenase (MDH); how it was run: as §1
T2 sequence (P11708 whole entry): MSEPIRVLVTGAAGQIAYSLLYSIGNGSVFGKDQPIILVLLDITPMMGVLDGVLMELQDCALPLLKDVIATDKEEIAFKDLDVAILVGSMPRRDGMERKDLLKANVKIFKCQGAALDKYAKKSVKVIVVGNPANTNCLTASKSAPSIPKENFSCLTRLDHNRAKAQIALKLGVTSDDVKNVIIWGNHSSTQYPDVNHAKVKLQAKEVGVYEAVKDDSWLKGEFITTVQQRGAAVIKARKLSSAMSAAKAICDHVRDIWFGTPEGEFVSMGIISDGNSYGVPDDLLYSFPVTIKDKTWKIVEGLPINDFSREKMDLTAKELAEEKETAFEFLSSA

[6] = target: T1, Alcohol dehydrogenase; experiment: Dissociation constant from Alcohol dehydrogenase; type: protein assay

Glutamate dehydrogenase 1, mitochondrial, sequence (P00366 whole entry): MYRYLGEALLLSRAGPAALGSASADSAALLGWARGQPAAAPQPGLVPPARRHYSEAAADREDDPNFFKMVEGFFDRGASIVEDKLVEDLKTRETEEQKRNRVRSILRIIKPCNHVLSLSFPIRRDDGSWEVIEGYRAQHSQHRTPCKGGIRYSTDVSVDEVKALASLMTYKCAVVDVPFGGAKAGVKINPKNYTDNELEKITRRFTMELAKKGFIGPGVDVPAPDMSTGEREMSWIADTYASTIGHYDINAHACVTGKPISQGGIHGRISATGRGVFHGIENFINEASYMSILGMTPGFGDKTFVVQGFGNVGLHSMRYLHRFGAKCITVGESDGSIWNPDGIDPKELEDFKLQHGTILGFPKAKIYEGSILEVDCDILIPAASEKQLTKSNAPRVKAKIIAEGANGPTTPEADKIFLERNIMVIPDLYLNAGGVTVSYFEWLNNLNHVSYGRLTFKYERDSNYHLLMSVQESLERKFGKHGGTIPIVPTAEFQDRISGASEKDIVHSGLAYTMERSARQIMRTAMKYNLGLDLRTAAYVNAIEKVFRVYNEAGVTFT
L-lactate dehydrogenase B chain, sequence (P00336 whole entry): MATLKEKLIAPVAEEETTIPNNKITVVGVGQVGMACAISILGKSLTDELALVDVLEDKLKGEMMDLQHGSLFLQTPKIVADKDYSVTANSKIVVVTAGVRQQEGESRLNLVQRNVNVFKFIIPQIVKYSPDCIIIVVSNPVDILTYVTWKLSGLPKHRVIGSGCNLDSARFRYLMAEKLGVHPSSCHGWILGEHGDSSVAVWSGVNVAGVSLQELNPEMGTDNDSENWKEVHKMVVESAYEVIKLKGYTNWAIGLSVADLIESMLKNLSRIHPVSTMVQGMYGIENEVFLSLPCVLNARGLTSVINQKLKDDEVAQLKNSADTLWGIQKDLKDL

| Ki [1] | Ki [2] | Ki [3] | Ki [4] | Ki [5] | Kd [6] | SMILES |
| --- | --- | --- | --- | --- | --- | --- |
| 0.105 mM | 65.2 µM | – | – | – | – | NC(=O)c1csc([C@@H]2O[C@H](COP(=O)(O)O)[C@@H](O)[C@H]2O)n1 |
| > 10 mM | > 10000 µM | – | – | – | – | NC(=O)c1csc([C@@H]2O[C@H](CO)[C@@H](O)[C@H]2O)n1 [TIAZOFURIN] |
| > 10 mM | > 10000 µM | – | – | – | – | NC(=O)c1ccc[n+]([C@@H]2O[C@H](COP(=O)([O-])O)[C@@H](O)[C@H]2O)c1 [BETANMN] |
| – | 4.5 µM | 26.5 µM | 25.2 µM | 36.3 µM | 27 µM | NC(=O)c1csc([C@H]2O[C@@H](COP(=O)(O)OP(=O)(O)OC[C@H]3O[C@@H](n4cnc5c(N)ncnc54)[C@H](O)[C@@H]3O)[C@H](O)[C@@H]2O)n1 |
